Laboratory results as given in ChEMBL document CHEMBL1177864, “Synthesis and biological evaluation of some thio containing pyrrolo [2,3-d]pyrimidine derivatives for their anti-inflammatory and anti-microbial activities” (2010).
Values after ≈ are worked out from the molar mass of the structure shown. Active and inactive are the calls of the source. The calls are words filed in the database; no cut-off is given here.

What was measured:
[1] = test system: Rattus norvegicus; test: Antiinflammatory activity in Sprague-Dawley rat assessed as inhibition of carrageenan-induced paw edema at 50 to 70 mg/kg, sc administered 1 hr before carrageenan challenge measured after 1 hr relative to control; assay type: functional; conditions: dose mg/kg 50-70; route subcutaneous
In short: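 One hour later, baseline right hind paw volume was taken, then 0.05 mL of 1% carrageenan in sterile pyrogen-free 0.9% NaCl was injected into the plantar aponeurosis. Paw volume was read by water plethysmometer at 1, 2, 3 and 4 h. % inhibition = (1 − Rt/Rc) × 100 against carrageenan-only controls (n=5).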

[2] = test system: Rattus norvegicus; test: Antiinflammatory activity in Sprague-Dawley rat assessed as inhibition of carrageenan-induced paw edema at 50 to 70 mg/kg, sc administered 1 hr before carrageenan challenge measured after 3 hrs relative to control; conditions: dose mg/kg 50-70; route subcutaneous
[3] = test system: Rattus norvegicus; test: Antiinflammatory activity in Sprague-Dawley rat assessed as inhibition of carrageenan-induced paw edema at 50 to 70 mg/kg, sc administered 1 hr before carrageenan challenge measured after 4 hrs relative to control; conditions: dose mg/kg 50-70; route subcutaneous
[4] = test system: Rattus norvegicus; test: Antiinflammatory activity in Sprague-Dawley rat assessed as inhibition of carrageenan-induced paw edema at 50 to 70 mg/kg, sc administered 1 hr before carrageenan challenge measured after 2 hrs relative to control; conditions: dose mg/kg 50-70; route subcutaneous
[5] = test system: Staphylococcus aureus; test: Antimicrobial activity against Staphylococcus aureus ATCC 29213 at 4 ug/disk by disk diffusion method; assay type: functional, organism-based
[6] = test system: Escherichia coli; test: Antimicrobial activity against Escherichia coli ATCC 25922 at 4 ug/disk by disk diffusion method; assay type: functional, organism-based
[7] = test system: Candida albicans; test: Antimicrobial activity against Candida albicans ATCC 10231 at 4 ug/disk by disk diffusion method; assay type: functional; conditions: read-out: DIZ
[8] = test system: Pseudomonas aeruginosa; test: Antimicrobial activity against Pseudomonas aeruginosa ATCC […] at 4 ug/disk by disk diffusion method; assay type: functional, organism-based
[9] = test system: Bacillus subtilis; test: Antimicrobial activity against Bacillus subtilis ATCC 6633 at 4 ug/disk by disk diffusion method; assay type: functional, organism-based
[10] = test system: Mycolicibacterium phlei; test: Antimicrobial activity against Mycobacterium phlei ATCC 10142 at 4 ug/disk by disk diffusion method; assay type: functional, organism-based
[11] = test system: Candida albicans; test: Antimicrobial activity against Candida albicans ATCC 10231 after 48 hrs by microdilution assay; assay type: functional; conditions: ATCC 10231, 48 h
In short: (§1)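 MIC by microdilution following NCCLS 1997 guidelines. Compounds were serially two-fold diluted in DMSO from 1024 down to […], mixed with sterile nutrient agar, and inoculum was added to each well. MIC was read as the lowest concentration giving complete absence of macroscopic growth. Controls were DMSO, organism alone and medium alone. Bacteria were precultured on MHA at 37 °C overnight; Candida on SDA at 35 °C.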

[12] = test system: Bacillus subtilis; test: Antimicrobial activity against Bacillus subtilis ATCC 6633 after 24 hrs by microdilution assay; assay type: functional; conditions: ATCC 6633, 24 h
In short: (§2)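 MIC by micro-dilution per NCCLS 1997. Bacteria were subcultured overnight on Mueller-Hinton agar at 37 °C and passaged at least twice. Compounds were serially two-fold diluted in DMSO (1024 down to 16 stock levels) and mixed with sterile nutrient agar, then inoculum was added to the wells. MIC is the lowest concentration giving complete inhibition of macroscopic growth. Controls were DMSO, organism alone and medium alone.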

[13] = test system: Mycolicibacterium phlei; test: Antimicrobial activity against Mycobacterium phlei ATCC 10142 at 25 ug/disk by disk diffusion method; assay type: functional, organism-based
In short: (§3)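 Disc diffusion sensitivity test as per Bauer et al. Bacteria were subcultured on Mueller-Hinton agar overnight at 37 °C; Candida on SDA at 35 °C for 24-48 h, each passaged at least twice. DMSO served as solvent control; amoxicillin and fluconazole were references. Read-out was the inhibition zone.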

[14] = test system: Candida albicans; test: Antimicrobial activity against Candida albicans ATCC 10231 at 25 ug/disk by disk diffusion method; assay type: functional, organism-based; in short: as §3
[15] = test system: Staphylococcus aureus; test: Antimicrobial activity against Staphylococcus aureus ATCC 29213 at 25 ug/disk by disk diffusion method; assay type: functional; conditions: read-out: DIZ; in short: as §3
[16] = test system: Escherichia coli; test: Antimicrobial activity against Escherichia coli ATCC 25922 after 24 hrs by microdilution assay; assay type: functional; conditions: ATCC 25922, 24 h
In short: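 MIC by microdilution following NCCLS 1997 guidelines. Bacteria were subcultured on Mueller-Hinton agar overnight at 37 °C and passaged at least twice. Compounds were serially two-fold diluted in DMSO (1024 down to 16), mixed with nutrient agar, and inoculated. MIC was the lowest concentration with no macroscopic growth. DMSO, organism-only and medium-only controls were included, with amoxicillin as reference.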

[17] = test system: Pseudomonas aeruginosa; test: Antimicrobial activity against Pseudomonas aeruginosa ATCC […] after 24 hrs by microdilution assay; assay type: functional; in short: as §2
[18] = test system: Pseudomonas aeruginosa; test: Antimicrobial activity against Pseudomonas aeruginosa ATCC […] at 25 ug/disk by disk diffusion method; assay type: functional; conditions: read-out: DIZ; in short: as §3
[19] = test system: Bacillus subtilis; test: Antimicrobial activity against Bacillus subtilis ATCC 6633 at 25 ug/disk by disk diffusion method; assay type: functional; conditions: read-out: DIZ; in short: as §3
[20] = test system: Escherichia coli; test: Antimicrobial activity against Escherichia coli ATCC 25922 at 25 ug/disk by disk diffusion method; assay type: functional; conditions: read-out: DIZ; in short: as §3
[21] = test system: Staphylococcus aureus; test: Antimicrobial activity against Staphylococcus aureus ATCC 29213 after 24 hrs by microdilution assay; assay type: functional; conditions: ATCC 29213, 24 h; in short: as §1
[22] = test system: Candida albicans; test: Antimicrobial activity against Candida albicans ATCC 10231 at 20 ug/disk by disk diffusion method; assay type: functional, organism-based; in short: as §3
[23] = test system: Mycolicibacterium phlei; test: Antimicrobial activity against Mycobacterium phlei ATCC 10142 at 20 ug/disk by disk diffusion method; assay type: functional, organism-based; in short: as §3
[24] = test system: Escherichia coli; test: Antimicrobial activity against Escherichia coli ATCC 25922 at 20 ug/disk by disk diffusion method; assay type: functional, organism-based; in short: as §3
[25] = test system: Bacillus subtilis; test: Antimicrobial activity against Bacillus subtilis ATCC 6633 at 20 ug/disk by disk diffusion method; assay type: functional; conditions: read-out: DIZ; in short: as §3
[26] = test system: Staphylococcus aureus; test: Antimicrobial activity against Staphylococcus aureus ATCC 29213 at 20 ug/disk by disk diffusion method; assay type: functional, organism-based; in short: as §3
[27] = test system: Pseudomonas aeruginosa; test: Antimicrobial activity against Pseudomonas aeruginosa ATCC […] at 20 ug/disk by disk diffusion method; assay type: functional, organism-based; in short: as §3

## S=c1[nH]c(=S)c2c(-c3ccccc3)cn(-c3ccc(Cl)c(Cl)c3)c2[nH]1
[1]
  inhibition (INH): 1.73%
[2]
  inhibition (INH): 12.53%
[3]
  inhibition (INH): 26%
[4]
  inhibition (INH): 4.48%

## Cc1c(-n2c(-c3ccccc3)c(-c3ccccc3)c3c(=N)n(-c4ccccc4)c(=S)[nH]c32)n(C)n(-c2ccccc2)c1=O
[1]
  inhibition (INH): 1.98%

## OC(Cn1cncn1)(Cn1cncn1)c1ccc(F)cc1F [FLUCONAZOLE]
[5]
  diameter of the inhibition zone (DIZ): inactive
[6]
  diameter of the inhibition zone (DIZ): inactive
[7]
  zone of inhibition at 4 µg/disc: 20 mm
[8]
  diameter of the inhibition zone (DIZ): inactive
[9]
  diameter of the inhibition zone (DIZ): inactive
[10]
  diameter of the inhibition zone (DIZ): inactive
[11]
  MIC: 512 µg/mL (≈ 1670 µM)

## Cc1c(-n2c(-c3ccccc3)c(-c3ccccc3)c3c(=S)[nH]c(=S)[nH]c32)n(C)n(-c2ccccc2)c1=O
[1]
  inhibition (INH): 0%
[2]
  inhibition (INH): 14.1%
[3]
  inhibition (INH): 28.8%
[4]
  inhibition (INH): 3.94%

## NNc1nc(N)c2c(-c3ccccc3)cn(-c3ccc(Cl)c(Cl)c3)c2n1
[1]
  inhibition (INH): 14.78%
[2]
  inhibition (INH): 95.58%
[3]
  inhibition (INH): 67.43%
[4]
  inhibition (INH): 30%

## O=c1/c(=C/c2ccccc2)sc2nc3c(c(-c4ccccc4)cn3-c3ccc(Cl)c(Cl)c3)c(=S)n12
[1]
  inhibition (INH): 0%

## CC(C)Cc1ccc(C(C)C(=O)O)cc1 (stereo not drawn) [IBUPROFEN]
[1]
  inhibition (INH): 6.08%
[2]
  inhibition (INH): 60.66%
[3]
  inhibition (INH): 69.52%
[4]
  inhibition (INH): 45%

## N#Cc1c(-c2ccccc2)cn(-c2ccc(Cl)c(Cl)c2)c1N
[1]
  inhibition (INH): 2.17%
[2]
  inhibition (INH): 13.88%
[3]
  inhibition (INH): 19.04%
[4]
  inhibition (INH): 12.3%

## N=c1c2c(-c3ccccc3)cn(-c3ccc(Cl)c(Cl)c3)c2[nH]c(=S)n1-c1ccccc1
[1]
  inhibition (INH): 42%
[2]
  inhibition (INH): 76.83%
[3]
  inhibition (INH): 68.57%
[4]
  inhibition (INH): 48.07%

## S=c1[nH]c(=S)c2c(-c3ccccc3)c(-c3ccccc3)n(Cc3ccccc3)c2[nH]1
[1]
  inhibition (INH): 2.608%
[2]
  inhibition (INH): 13.23%
[12]
  MIC: 512 µg/mL (≈ 1200 µM)
[3]
  inhibition (INH): 27.61%
[4]
  inhibition (INH): 5.38%

## Cc1c(-n2c(-c3ccccc3)c(-c3ccccc3)c3c(=S)n4c(=O)/c(=C/c5ccccc5)sc4nc32)n(C)n(-c2ccccc2)c1=O
[1]
  inhibition (INH): 1.74%

## CC1(C)S[C@@H]2[C@H](NC(=O)[C@H](N)c3ccc(O)cc3)C(=O)N2[C@H]1C(=O)O [AMOXICILLIN]
[13]
  diameter of the inhibition zone (DIZ): inactive
[14]
  diameter of the inhibition zone (DIZ): inactive
[15]
  zone of inhibition at 25 µg/disc: 13 mm
[16]
  MIC: 256 µg/mL (≈ 701 µM)
[17]
  MIC: 64 µg/mL (≈ 175 µM)
[18]
  zone of inhibition at 25 µg/disc: 12 mm
[19]
  zone of inhibition at 25 µg/disc: 12 mm
[20]
  zone of inhibition at 25 µg/disc: 13 mm
[12]
  MIC: 64 µg/mL (≈ 175 µM)
[21]
  MIC: 16 µg/mL (≈ 43.8 µM)

## O=c1/c(=C/c2ccccc2)sc2nc3c(c(-c4ccccc4)c(-c4ccccc4)n3Cc3ccccc3)c(=S)n12
[1]
  inhibition (INH): 3.498%

## Nc1nc(=S)[nH]c2c1c(-c1ccccc1)c(-c1ccccc1)n2Cc1ccccc1
[1]
  inhibition (INH): 1.73%
[2]
  inhibition (INH): 13.97%
[12]
  MIC: 512 µg/mL (≈ 1250 µM)
[21]
  MIC: 256 µg/mL (≈ 627 µM)
[3]
  inhibition (INH): 24.76%
[4]
  inhibition (INH): 3.84%

## Cc1c(-n2c(-c3ccccc3)c(-c3ccccc3)c3c(N)nc(=S)[nH]c32)n(C)n(-c2ccccc2)c1=O
[1]
  inhibition (INH): 0%
[2]
  inhibition (INH): 73.34%
[3]
  inhibition (INH): 64.28%
[4]
  inhibition (INH): 0%

## Cc1c(-n2c(N)c(C#N)c(-c3ccccc3)c2-c2ccccc2)n(C)n(-c2ccccc2)c1=O
[22]
  diameter of the inhibition zone (DIZ): inactive
[23]
  diameter of the inhibition zone (DIZ): inactive
[24]
  diameter of the inhibition zone (DIZ): inactive
[1]
  inhibition (INH): 9.5%
[2]
  inhibition (INH): 62.62%
[12]
  MIC: 512 µg/mL (≈ 1150 µM)
[25]
  zone of inhibition at 20 µg/disc: 10 mm
[26]
  diameter of the inhibition zone (DIZ): inactive
[3]
  inhibition (INH): 64.68%
[4]
  inhibition (INH): 36.53%
[27]
  diameter of the inhibition zone (DIZ): inactive

## N#Cc1c(-c2ccccc2)c(-c2ccccc2)n(Cc2ccccc2)c1N
[1]
  inhibition (INH): 3.04%
[2]
  inhibition (INH): 12.59%
[3]
  inhibition (INH): 23.8%
[4]
  inhibition (INH): 4.23%

## NNc1nc(N)c2c(-c3ccccc3)c(-c3ccccc3)n(Cc3ccccc3)c2n1
[1]
  inhibition (INH): 10.43%
[2]
  inhibition (INH): 73.9%
[3]
  inhibition (INH): 79.04%
[4]
  inhibition (INH): 61.15%

## Nc1nc(=S)[nH]c2c1c(-c1ccccc1)cn2-c1ccc(Cl)c(Cl)c1
[1]
  inhibition (INH): 6.08%
[2]
  inhibition (INH): 95.95%
[3]
  inhibition (INH): 76.82%
[4]
  inhibition (INH): 95.38%
